# Assay outcomes: PubChem BioAssay, several laboratories
# Sampled rows, rich in hits. Any-hit rate of the full collection: about 3.7%.
# Cl transport mod = KCC2 cotransporter modulators, thallium flux, primary screen, cell-based, HEK293 KCC2, FluoZin-2 fluorescence, MLSMR. KCC2 cells, thallium flux FluoZin-2 fluorescence. B-score of Tl+ flux slope (higher = more flux/activation; lower = inhibition) at 10 µM. 190,000 tested, 2.2% active;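 active = thallium flux slope and its plate-corrected score both differing from the plate sample mean at a set confidence after two filtering rounds, in either direction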;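 note: slope of fluorescence scaled to starting intensity during 10 to 20 s after thallium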
# NPY2 pot ag = NPY-Y2 potentiators or agonists, primary screen, cell-based | Neuropeptide Y receptor type 2 (Homo sapiens), P49146 | activation, % at 3.6 µM | 220,000 tested, 0.45% active | AID 1359, 2008 | cells expressing NPY-Y2, potentiator/agonist read-out; in the data active = activation above about 27%;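 note: cells stimulated with NPY near EC25 plus isoproterenol at EC100; 0% = vehicle plus submaximal agonist and 100% = vehicle plus saturating agonist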
# NPY-Y1 antag = NPY-Y1 receptor antagonists, primary screen, cell-based; inhibition, % at 3.6 µM; HEK293-CNG Y1 cells, membrane potential fluorescence; NPY at EC95, then isoproterenol; Neuropeptide Y receptor type 1 (Homo sapiens), P25929; 200,000 tested, 1% active;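 active = inhibition above the campaign mean inhibition of all tested compounds plus 3 SD, cut at about 20% in these data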;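 note: 0% = DMSO wells given NPY plus isoproterenol and 100% = isoproterenol alone without NPY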
#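 Test system: HEK293 cells co-expressing NPY Y1 receptor and cyclic-nucleotide gated channel; Also added: NPY (25 nM), isoproterenol (1 µM), Ro 20-1724 (25 µM); Compound dosing: one concentration, 3.6 µM, in 0.4% DMSO; Timing: dye 3 h, compound 60 min room temperature, stimulation 45 min; Technique: Membrane-potential fluorescent dye readout.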
# NPY Y2 blocker = NPY-Y2 receptor antagonists, primary screen, cell-based; inhibition, % at 2.7 µM; Neuropeptide Y receptor type 2 (Homo sapiens), P49146; NPY-Y2 expressing cells, antagonist mode; 140,000 tested, 0.99% active; in the data active = inhibition above about 17%;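 note: 0% = vehicle with agonist challenge and 100% = reference antagonist with challenge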
# Furin inhibitor = human furin inhibitors, primary screen, biochemical, fluorescence intensity; P09958; inhibition, % at 20 µM or 30 µM; purified furin, fluorogenic substrate cleavage; AID 463115, 2010; 220,000 tested, 0.061% active; in the data active = inhibition above about 25%
# Target sequence (P09958 108-714 limits assumed): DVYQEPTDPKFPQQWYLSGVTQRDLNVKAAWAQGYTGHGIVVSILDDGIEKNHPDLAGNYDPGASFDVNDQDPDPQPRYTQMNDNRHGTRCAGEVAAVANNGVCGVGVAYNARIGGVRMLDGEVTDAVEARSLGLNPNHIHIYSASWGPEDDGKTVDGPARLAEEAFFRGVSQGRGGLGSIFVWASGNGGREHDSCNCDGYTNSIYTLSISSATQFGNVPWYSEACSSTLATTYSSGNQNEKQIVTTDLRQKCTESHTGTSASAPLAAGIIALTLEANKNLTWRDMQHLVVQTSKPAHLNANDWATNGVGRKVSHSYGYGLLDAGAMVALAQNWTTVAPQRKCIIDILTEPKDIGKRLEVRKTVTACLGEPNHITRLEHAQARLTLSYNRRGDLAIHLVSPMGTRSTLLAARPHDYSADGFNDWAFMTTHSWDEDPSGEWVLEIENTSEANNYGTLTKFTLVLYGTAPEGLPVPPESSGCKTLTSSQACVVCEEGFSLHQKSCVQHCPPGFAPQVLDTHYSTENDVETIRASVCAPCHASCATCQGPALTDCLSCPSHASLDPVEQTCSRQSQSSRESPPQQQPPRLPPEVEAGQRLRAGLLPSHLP
# NPY-Y1 PAM-ag = NPY-Y1 receptor potentiators or agonists, primary screen, cell-based; NPY-Y1 expressing cells, potentiator/agonist activation; activation, % at 3.6 µM; 220,000 tested, 0.37% active; AID 1304, 2008; in the data active = activation above about 33%, passing the limit was not always enough;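 note: cells stimulated with NPY at EC10 then isoproterenol at EC100; 0% = low agonist plus stimulus and 100% = saturating agonist plus stimulus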
# NPY-Y1 antag ct = NPY-Y1 receptor antagonists, selectivity check, counter-screen for NPY-Y2 antagonist project, cell-based. cell-based NPY-Y1 antagonism counterscreen. inhibition, % at 3.6 µM. 710 tested, 19% active. AID 1256, 2008. shares compounds with NPY Y2 blocker; in the data active = inhibition above about 20%;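 note: cells challenged with NPY then isoproterenol with cAMP sensed through a CNG channel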
# NPY2 antag conf = NPY-Y2 receptor antagonists, retest of hits, confirmation, HEK293-CNG cells, membrane potential fluorescence, triplicate. shares compounds with NPY Y2 blocker. 710 tested, 32% active. AID 1257, 2008. HEK293 NPY-Y2 CNG channel. inhibition, % at 2.8 µM;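 active = mean inhibition of triplicate wells above the hit cutoff set in the primary screen, cut at about 17% in these data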;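 note: 0% = DMSO with NPY challenge and 100% = BIIE0246 high control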
# NPY-Y2 confirm = NPY-Y2 potentiators or agonists, confirmation, cell-based; shares compounds with NPY2 pot ag; cell-based NPY-Y2 potentiator/agonist assay; 450 tested, 20% active; activation, % at 3.6 µM; in the data active = activation above about 33%
# NPY-Y1 counter = NPY-Y1 potentiators or agonists, counter-screen for NPY-Y2 potentiator project, cell-based, fluorescence. Y1 HEK293-CNG cells, membrane potential fluorescence. shares compounds with NPY2 pot ag. activation, % at 3.6 µM. AID 1651, 2009. 450 tested, 20% active; in the data active = activation above about 45%;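 note: cells stimulated with submaximal NPY then isoproterenol with phosphodiesterase inhibitor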
# NPY-Y1 ag 2 = NPY-Y1 direct agonists, selectivity assay for NPY-Y2 potentiator project, cell-based, fluorescence; shares compounds with NPY2 pot ag; HEK293 Y1-CNGC, membrane potential fluorescence, agonism; activation, % at 3.6 µM; 450 tested, 37% active; AID 1702, 2009;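 active = activation above the mean of DMSO-only control wells plus 3 SD, cut at about 18% in these data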;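 note: cells stimulated with 1 µM isoproterenol plus the PDE inhibitor Ro 20-1724; 0% = isoproterenol with DMSO and no NPY and 100% = 40 nM NPY; Y1 agonists lower the membrane potential dye signal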
# CNGC inh = CNGC cAMP sensor activity inhibitors, counter-screen for NPY-Y2 potentiator project, cell-based, HEK293-CNG parental, membrane potential fluorescence. shares compounds with NPY2 pot ag. isoproterenol cAMP. inhibition, % at 3.6 µM. 450 tested, 32% active. AID 1703, 2009;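 active = inhibition above the control-well mean plus 3 SD of those wells, cut at about 22% in these data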;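 note: 0% = DMSO with isoproterenol and 100% = DMSO without isoproterenol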
# NPY-Y2 ag 2 = NPY-Y2 direct agonists, counter-screen for NPY-Y2 potentiator project, cell-based, fluorescence; shares compounds with NPY2 pot ag; HEK293 Y2/CNGC cells, membrane potential fluorescence, agonist mode; activation, % at 3.6 µM; 450 tested, 56% active; AID 1710, 2009;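 active = activation above the mean of solvent-only control wells plus 3 SD, cut at about 10% in these data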;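 note: cells stimulated by isoproterenol with no NPY added so direct agonism is tested; 0% = DMSO with isoproterenol alone and 100% = NPY at EC100 plus isoproterenol; agonism lowers probe fluorescence through less cAMP and CNG channel opening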
# KCC2 secondary = KCC2 modulators in sodium-free buffer, confirmation, cell-based, HEK293 KCC2, thallium flux, secondary assay. shares compounds with Cl transport mod. FluoZin2 fluorescence; hits give high values. normalised thallium flux (F/F0 slope) at 10 µM. 3,700 tested, 15% active;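 active = thallium flux slope above the same plate's solvent-only control mean plus 3 SD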
# KCC2 bumet counter = thallium flux persisting under bumetanide in KCC2 cells, confirmation, counter-screen for KCC2 modulator project, cell-based, HEK293 KCC2, FluoZin2, secondary assay 3 | shares compounds with Cl transport mod | HEK293-KCC2 + bumetanide/ouabain; hits give high values | normalized thallium flux at 10 µM | 3,700 tested, 49% active | AID 1714, 2009;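 active = thallium entry rate above the same plate's blocked-transporter control wells by more than 3 SD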;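 note: raw slope of fluorescence over initial fluorescence between 10 and 20 s after thallium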
# KCC2 sec2 = KCC2 modulators without ouabain present, confirmation, cell-based, HEK293 KCC2, thallium flux, FluoZin2, secondary assay 2; AID 1715, 2009; 3,700 tested, 23% active; thallium flux FluoZin2 fluorescence; actives lie on both sides; F/F0 rise rate, 10–20 s post-thallium; normalized thallium flux at 10 µM; shares compounds with Cl transport mod;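 active = thallium flux slope more than 3 SD above or below the plate's solvent-only control mean, mostly below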;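 note: raw slope with 0.1% DMSO as baseline and bumetanide as block control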
# HEK293 Tl flux = thallium flux modulation in parental HEK cells, confirmation, counter-screen for KCC2 modulator project, cell-based, counterscreen 1 | 3,700 tested, 46% active | thallium flux rate (normalised fluorescence) at 10 µM | HEK293 parental cells, thallium flux FluoZin2, ouabain; baseline-ratio fluorescence slope, 10–20 s after thallium | shares compounds with Cl transport mod | AID 1716, 2009;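 active = thallium flux rate significantly above the same plate's solvent-only control wells, beyond their mean plus 3 SD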
# KCC2 retest ouab = KCC2 inhibitors and activators, ouabain retest, confirmation, HEK-KCC2 cells; shares compounds with Cl transport mod; HEK293-KCC2, thallium flux FluoZin2 fluorescence; bidirectional: low = inhibitor, high = activator; raw Tl+ flux slope (below DMSO = inhibition, above = activation) at 10 µM; 3,700 tested, 48% active;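 active = thallium flux slope beyond 3 SD from same-plate DMSO control mean in most replicates, usually higher, sometimes lower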;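 note: slope of initial-normalized fluorescence between seconds 10 and 20 after thallium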
# HEK counter2 = native HEK Tl+ uptake effects, second counter-screen – HEK cells, counterscreen 2, counter-screen for KCC2 modulator project, confirmation; HEK293 parental, thallium flux FluoZin-2 fluorescence slope; 3,700 tested, 33% active; thallium flux slope at 10 µM; shares compounds with Cl transport mod;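 active = thallium flux slope above the same plate's solvent-control mean plus 3 SD in both duplicate wells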;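 note: run without ouabain in cells lacking the KCC2 cotransporter; slope of fluorescence scaled to its starting value between 10 and 20 s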
# Starred values were filed as active, the others as inactive; · = not tested or not shown.
SMILES,Cl transport mod,NPY2 pot ag,NPY-Y1 antag,NPY Y2 blocker,Furin inhibitor,NPY-Y1 PAM-ag,NPY-Y1 antag ct,NPY2 antag conf,others
CC(/C=C1\SC(=S)N(NC(=O)c2ccc(C)cc2)C1=O)=C\c1ccccc1,·,-18.4,13.1,18.5*,-5.2,-11.3,16.7,20.1*,
C/C(=C\C(=O)c1ccncc1)Nc1ccccc1O,19.4*,11.5,1.5,17.8*,-11.3,7.8,1.2,7.5,KCC2 secondary=0.0147*;KCC2 bumet counter=0.0243*;KCC2 sec2=0.032;HEK293 Tl flux=0.0111*;KCC2 retest ouab=0.0288;HEK counter2=0.0115*
COC(=O)c1ccc(C(C(=O)NCc2ccccc2)N(Cc2ccco2)C(=O)c2cnccn2)cc1 (configuration not stated),·,3.0,-7.6,3.1,-11.5,-26.6,·,·,
CC1=C(C(=O)OCc2ccc3c(c2)OCO3)C(c2ccc(F)cc2)NC(=O)N1 (configuration not stated),·,-0.5,8.2,24.2*,-10.2,-1.3,6.5,11.0,
c1ccc(C(Cc2nc(-c3ccncc3)no2)c2ccccc2)cc1,-0.867,41.6*,3.0,22.9*,-2.1,38.4,8.6,4.4,NPY-Y2 confirm=13.9;NPY-Y1 counter=-11.3;NPY-Y1 ag 2=2.3;CNGC inh=-8.8;NPY-Y2 ag 2=2.5
O=C(CS(=O)(=O)Cc1ccccc1)Nc1nc2c(s1)CCCC2,-1.11,-19.6,-1.5,3.4,-13.0,-33.6,·,·,
CC(=O)c1ccc(N2Cc3ccccc3/C2=N\C(=O)Nc2ccc(Cl)cc2)cc1,0.248,6.3,5.8,24.4*,-8.6,14.7,109.2*,150.5*,
O=C(c1ccco1)N1CCN(c2nc(-c3ccc(F)cc3)cs2)CC1,-1.66,-2.8,10.7,3.6,-8.7,-11.9,·,·,
Fc1ccc(C(c2nnnn2Cc2cccs2)N2CCN(c3ccccc3)CC2)cc1 (configuration not stated),-1.89,-4.0,9.3,19.3*,-0.2,-60.5,13.9,5.1,
CCCOCc1ccc(O)c2ncccc12,1.46,5.1,·,·,-8.4,14.3,·,·,
Cc1cc(-c2ccccc2)c(C#N)c(=S)[nH]1,6.95*,-12.1,7.1,17.1*,-17.3,-33.9,4.6,6.7,KCC2 secondary=0.0171*;KCC2 bumet counter=0.0283*;KCC2 sec2=0.0343;HEK293 Tl flux=0.0162*;KCC2 retest ouab=0.0277;HEK counter2=0.012*
Cc1ccc(S(=O)(=O)NC2c3cccc4cccc(c34)C2Sc2nncn2C)cc1 (configuration not stated),0.0181,1.0,3.6,21.4*,-12.9,6.5,1.1,-1.1,
COc1cc(/C=N/n2cnnc2)ccc1OCc1ccccc1,0.445,-2.0,4.8,2.9,-3.1,-15.0,·,·,
FC(F)C(F)(F)C(F)(F)C(F)(F)c1cc(-c2ccccc2)n[nH]1,-3.44,25.9,0.7,-0.3,-5.7,15.5,·,·,
O=c1[nH]c2ccc(S(=O)(=O)N3CCN(c4ccccc4F)CC3)cc2s1,-4.76*,2.1,1.1,18.0*,-24.9,-5.7,3.4,10.9,KCC2 secondary=0.0069;KCC2 bumet counter=0.00498;KCC2 sec2=0.0241*;HEK293 Tl flux=0.00681;KCC2 retest ouab=0.0129*;HEK counter2=0.00991
CN(C)CCCN=Cc1c(O)n(Cc2ccc3c(c2)OCO3)c(=O)c2ccccc12,-0.816,-15.5,2.0,·,-15.1,4.3,·,·,
COC(=O)c1ccc(CSc2nc3ccccc3c(=O)n2-c2ccccc2)o1,-2.31,-36.7,13.2,17.8*,-15.4,-109.0,10.2,47.1*,
